Experimental data reported in ChEMBL document CHEMBL2406971, “Optimization of Arylamides as Novel, Potent and Brain-penetrant Antiprion Lead Compounds” (ACS Med Chem Lett, 2013).

Assays:
[1] = test system: Liver; experiment: Half life in mouse liver microsomes at 1 uM by LC/MS/MS analysis; assay type: ADME, Microsome
[2] = test system: Plasma; experiment: Cmax in CD-1 mouse plasma at 10 mg/kg, po after 6 hrs by LC/MS analysis; assay type: ADME, organism-based; parameters: dose 10 mg/kg, route oral; conditions: in vivo
[3] = AUC (0 to 6 hrs) in CD-1 mouse plasma at 10 mg/kg, po by LC/MS analysis; assay type: ADME, organism-based; parameters: time < 6 hr, dose 10 mg/kg, route oral
[4] = test system: Brain; experiment: Cmax in CD-1 mouse brain at 10 mg/kg, po after 6 hrs by LC/MS analysis; assay type: ADME, organism-based; parameters: dose 10 mg/kg, route oral; conditions: in vivo
[5] = AUC (0 to 6 hrs) in CD-1 mouse brain at 10 mg/kg, po by LC/MS analysis; assay type: ADME, organism-based; parameters: time < 6 hr, dose 10 mg/kg, route oral
[6] = Cytotoxicity against mouse ScN2a-cl3 cells after 5 days by calcein-AM assay; assay type: cell-based, N2a-cl3; conditions: read-out: LD50
Summary of the method: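 Run alongside every EC50 measurement. Toxicity toward ScN2a-cl3 cells scored with the fluorescent probe calcein-AM.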

[7] = Ratio of drug level in brain to plasma in CD-1 mouse at 10 mg/kg, po; assay type: ADME, organism-based; parameters: dose 10 mg/kg, route oral; conditions: brain and plasma, read-out: BPR

Row | SMILES | t1/2 [1] | Cmax [2] | AUC(0-t) at 6 h [3] | Cmax [4] | AUC(0-t) at 6 h [5] | CC50 at 120 h [6] | Kp [7]
1 | CCN1CCN(c2ccc(NC(=O)c3ccc(-c4ccccn4)cc3)cc2)CC1 | 27 min | 280 nM | 1.05 µM·h | 6230 nM | 24.2 µM·h | > 10 µM | 
2 | CCN1CCN(c2ccc(NC(=O)c3ccc(-c4cccnc4)cc3)cc2)CC1 | 29.2 min | 210 nM | 0.25 µM·h | 1440 nM | 3.32 µM·h | > 10 µM | 
3 | CCN1CCN(c2ccc(NC(=O)c3ccc(-c4ccncc4)cc3)cc2)CC1 |  |  |  |  |  | > 10 µM | 
4 | CC(C)N1CCN(c2ccc(NC(=O)c3ccc(-c4ccccn4)cc3)cc2)CC1 |  | 320 nM | 1.2 µM·h | 90 nM | 0.28 µM·h | > 10 µM | 
5 | CC(C)N1CCN(c2ccc(NC(=O)c3ccc(-c4ccccn4)cc3)nc2)CC1 |  | 340 nM | 1.26 µM·h | 6000 nM | 22.3 µM·h | > 10 µM | 
6 | CC(C)N1CCN(c2ccc(NC(=O)c3ccc(-c4ccccn4)cc3)cn2)CC1 |  |  |  |  |  | > 10 µM | 
7 | CC(C)N1CCN(c2ccc(NC(=O)c3ccc(-c4ccccn4)cc3)c(F)c2)CC1 |  | 650 nM | 1.46 µM·h | 17300 nM | 39.8 µM·h | > 10 µM | 
8 | CC(C)N1CCN(c2ccc(NC(=O)c3ccc(-c4ccccn4)cc3)cc2F)CC1 |  | 460 nM | 2.28 µM·h | 6750 nM | 28.7 µM·h | > 10 µM | 
9 | CN1CCN(c2ccc(NC(=O)c3ccc(-c4ccccc4)cc3)cc2)CC1 |  |  |  |  |  | > 5 µM | 
10 | CCN1CCN(c2ccc(NC(=O)c3ccc(-c4ccccc4)cc3)cc2)CC1 |  | 370 nM | 1.09 µM·h | 7950 nM | 25.4 µM·h |  | ≤ 10
11 | CC(C)N1CCN(c2ccc(NC(=O)c3ccc(-c4ccccc4)cc3)cc2)CC1 |  | 270 nM | 0.97 µM·h | 2520 nM | 7.48 µM·h | > 10 µM | ≤ 10
